An excerpt weighted towards active compounds, which were near 12% of everything screened.
Lmaj promast: Leishmania major promastigote growth inhibition, primary screen | AID 1063, 2008 | Leishmania major promastigotes, resazurin fluorescence viability | hit rate 9% among 200,000 | inhibition, % at 10 µM; in the data active means inhibition above about 50%;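 further: promastigotes grown with compound for 44 hours at 28 °C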
bCat nuc transl: modulators of beta-catenin nuclear translocation, primary screen, imaging, HeLa cells, immunofluorescence, high-content; hit rate 0.3% among 190,000; nuclear translocation activity, % at 5 µM;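 active means nuclear translocation activity above 50% at 5 µM, with a well cell count of 50 or more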;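 further: per-cell ratio of nuclear to cytoplasmic median beta-catenin stain intensity; plate controls were DMSO negative control for no effect and GSK-3 inhibitor IX positive control for full effect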
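test system = HeLa cells, endogenous beta-catenin | dosing = single 5 µM dose plus 0.02–20 µM confirmation series | times = compound treatment 24 h, 37°C, 5% CO2 | technique = beta-catenin immunofluorescence imaging with DAPI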
Dynein cargo inh: inhibitors of GR-EGFP nuclear translocation, primary screen, dynein cargo transport inhibitor project, imaging, high-content, 3617.4 mouse cells | AID 1381, 2008 | test concentration mostly 20 µM; stimulated with dexamethasone, 1 µM; active compounds read low | z-score, hits read low | hit rate 0.47% among 220,000;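 active means plate z-score of nuclear minus cytoplasmic receptor signal below a set negative limit, without overly bright fluorescence or cell loss, cut at about -3.5 in these data, passing the limit was not always enough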;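 further: z-score of nuclear minus cytoplasmic ring GR-EGFP intensity difference per well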
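Buffer or medium: tet-free medium with charcoal-stripped serum / Also added: dexamethasone agonist, 1.0 µM final, for 30 min / Timing: induction 48 h, compound 1 h, agonist 30 min / Measured by: high-content fluorescence imaging after fixation / Read-out: nuclear-to-cytoplasmic GR-EGFP distribution per well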
Autophagy HCS: autophagy modulators in MEF cells, primary screen, imaging, high-content, MEF GFP-LC3. MEF GFP-LC3 puncta imaging; test concentration mostly 10 µM. calls only at 10 µM (by protocol). hit rate 0.98% among 190,000. AID 463193, 2010;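 active means percentage of spot-positive cells more than 3 SD above its plate mean, without a fluorescence outlier flag or 80% toxicity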;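 further: spot-positive cell cutoff set from DMSO-treated cells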
MT stabilize HCS: microtubule stabilizers in HeLa cells, primary screen, imaging, high-content imaging; HeLa tubulin immunostaining HCS, 24 h; share of cells brighter than vehicle mean+2SD; hit rate 0.83% among 200,000; % tubulin-high responders, % at 10 µM;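 active means plate Z-score above 3 for both tubulin-high and condensed-nucleus cell shares, with cell loss under 80%, at 10 µM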;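 further: anti alpha tubulin signal scored within the nucleus-defined area of each cell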
CHOP inhibitor: inhibitors of CHOP promoter induction, primary screen, cell-based, unfolded protein response, luciferase reporter | CHO-K1 CHOP-promoter luciferase, tunicamycin-induced, 15-18 h | inhibition, % at 10 µM | hit rate 3.8% among 220,000;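 active means compounds that reduced the stress-induced luciferase reporter signal by more than about 70% of percent inhibition, limit read from the data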;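 further: 0% = tunicamycin plus vehicle and 100% = wells without tunicamycin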
The depositor's hits bear a star; i = inactive; . = no result given; + = active, no number.

SMILES	Lmaj promast	bCat nuc transl	Dynein cargo inh	Autophagy HCS	MT stabilize HCS	CHOP inhibitor
Cc1ccnc(NC(c2cccnc2)c2ccc3cccnc3c2O)c1 (centres undefined)	98*	-1	-0.13	i	4	-24
COc1ccc(-c2noc(-c3ccccc3C(=O)N3CCOCC3)n2)cc1	-3	-3	-0.44	i	4	-2
O=C(COC(=O)CCN1C(=O)/C(=C\C=C\c2ccccc2)SC1=S)Nc1cc(F)ccc1F	-1	-4	-0.95	i	4	77*
C(=N\Nc1ncnc2sc3c(c12)CCC3)/c1ccncc1	66*	8	1.4	i	2	-10
CCOC(=O)c1c(NC(=O)CN2C(=O)CN(C)C2=O)sc(C)c1C	6	1	-0.21	i	2	1
O=C1CCCC2=C1C(c1ccco1)Nc1ccc3ccccc3c12 (centres undefined)	11	-4	-0.27	i	5	37
COC(=O)CN(c1ccc(OCc2ccccc2)cc1)S(C)(=O)=O	-6	-2	-0.71	i	1	14
CC(=O)Oc1c(/C=C(\C#N)C(N)=O)[nH]c2ccccc12	96*	.	-0.77	i	5	18
Cc1ccc(C2=NN(C(=S)Nc3ccccc3)C(c3ccco3)C2)cc1 (centres undefined)	56*	-2	0.073	i	2	20
N#CC(C(=O)Nc1ccc(Cl)cc1)=C1Nc2ccccc2N1	3	-3	0.15	i	7	90*
CCCCOc1ccc(-c2cc(C(F)(F)F)c(C#N)c(SCC(=O)O)n2)cc1	-6	1	-1	+	2	35
O=[N+]([O-])c1cc(Br)c(O)c(/C=N/Nc2nnnn2-c2cccc3ccccc23)c1	-5	.	2.5	i	2	3
CCC1CCCCN1S(=O)(=O)c1ccc(C(=O)Nc2nnc(-c3cccs3)o2)cc1 (centres undefined)	99*	2	0.69	i	1	.
CCOC(=O)C1CCCN(C(=O)c2ccc(OCC)cc2)C1 (centres undefined)	-8	-4	-0.56	i	5	19
N#CC1(Cc2ccc([N+](=O)[O-])cc2)c2ccccc2C=CN1C(=O)c1ccccc1 (centres undefined)	51*	-4	1.2	i	2	-15
COc1ccc(C=C(C(C)=O)C(C)=O)cc1OC	41	.	-2.1	i	4	-41
CO/N=C/c1c(-c2ccc(Cl)cc2)nc2cc(C)ccn12	61*	-4	-0.31	i	4	36
C(=N\Nc1nc(-c2ccccn2)nc2ccccc12)/c1ccccc1	.	3	1	.	.	88*
Cc1nn(-c2ccccc2)c(C)c1C(=O)OCC(=O)N1c2ccccc2NC(=O)C1(C)C	88*	.	-0.41	i	2	34
Cc1ccc(C(C(=O)NCc2ccco2)N(CCc2ccccc2)C(=O)Cn2nnc3ccccc32)o1 (centres undefined)	15	-2	1.1	i	3	7
O=C(c1cccc(S(=O)(=O)Nc2cccc(C(F)(F)F)c2)c1)N1CCCCC1	2	0	-0.28	i	4	-8
Nc1nc(-c2ccccc2)cc(-c2ccccc2O)n1	26	-12	1	i	2	35
CCOCC(=O)Nc1ccccc1C(=O)OCC	-3	1	-0.78	i	3	38
COc1ccc(/C=N/NC(=S)Nc2cc(S(=O)(=O)N3CCOCC3)ccc2N2CCOCC2)cc1O	100*	-2	-0.62	i	17	-14
CCC(=O)Nc1nc2ccc([N+](=O)[O-])cc2s1	.	-1	-0.11	.	.	9
SMILES	Lmaj promast	bCat nuc transl	Dynein cargo inh	Autophagy HCS	MT stabilize HCS	CHOP inhibitor
CN(CC(=O)Nc1ccc(S(=O)(=O)N2CCCC2)cc1)Cc1c(F)cccc1Cl	100*	-2	1.7	i	4	36
CNc1ccc(C(=O)c2ccccc2C(=O)O)cc1[N+](=O)[O-]	4	-3	1.4	i	2	1
CCOC(=O)c1cnc(-n2nc(C)cc2C)nc1NNc1ncc(-c2ccccc2)cn1	.	0	0.13	.	.	27
Cc1cc(NC(=S)Nc2cccnc2)ccc1Br	17	0	-0.59	i	2	38
COc1ccc(C(C(=O)NC2CCCCC2)N(C(=O)Cc2c[nH]c3ccccc23)c2ccccc2C)cc1OC (centres undefined)	95*	-1	0.28	i	2	38
COc1ccc(/C=N/NC(=O)c2cccnc2)cc1CN1CCc2ccccc2C1	.	0	0.02	.	.	0

Screening results deposited in PubChem by several laboratories.
